Measured values: ChEMBL document CHEMBL4689842, “EUbOPEN Chemogenomics Library wave 1” (2021)
Several values for one entry are separate records, joined by “and”; a condition that tells them apart may be missing. Equal values may be shown once.

Test system: HEK-293T
Test: Multiplex assay against HEK293T;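 on Population Tubulin-Different-Phenotype (%): share of the cells with healthy nuclei that show this phenotype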
Assay type: toxicity, cell-based
Conditions: human
Procedure, shortened: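 Per cents of healthy-nucleus cells form the tubulin, mitochondrial-mass and membrane-permeability phenotype values. Live cells were stained at seeding with Hoechst33342, BioTracker Green Microtubule Cytoskeleton Dye, MitoTracker Red and Annexin V Alexa Fluor 680. After compound addition they were imaged on a CQ1 microscope at 37°C and 5% CO2, and CellPathfinder machine-learning gating split them into Hoechst high-intensity objects or normal cells, normal cells into healthy, pyknosed or fragmented nuclei, and pyknosed cells into mitotic or apoptotic.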

[1] = 12 h, 1 µM, compound concentration 1 uM, replicate 1
[2] = 12 h, 1 µM, compound concentration 1 uM, replicate 2
[3] = 12 h, 10 µM, compound concentration 10 uM, replicate 1
[4] = 12 h, 10 µM, compound concentration 10 uM, replicate 2
[5] = 24 h, 1 µM, compound concentration 1 uM, replicate 1
[6] = 24 h, 1 µM, compound concentration 1 uM, replicate 2
[7] = 24 h, 10 µM, compound concentration 10 uM, replicate 1
[8] = 24 h, 10 µM, compound concentration 10 uM, replicate 2

SMILES: CC[C@@]1(O)C(=O)OCc2c1cc1n(c2=O)Cc2cc3ccccc3nc2-1 [CAMPTOTHECIN]
- Population Apoptotic (%) [1]: 13% and 29% and 33%
- Population Healthy Nuclei (%) [1]: 67% and 60% and 69%
- Population Membrane Permeable-Phenotype (%) [1]: 5% and 3%
- Population Mitochondria Different-Phenotype (%) [1]: 5% and 3%
- Population Mitotic Cells (%) [1]: 86% and 70% and 66%
- Population Normal (%) [1]: 94% and 66% and 79%
- Population Tubulin-Different-Phenotype (%) [1]: 5% and 0% and 2%
- Total Cell Count [1]: 915 and 710 and 886
- Population Healthy Nuclei (%) [2]: 94% and 77% and 79%
- Population Membrane Permeable-Phenotype (%) [2]: 2% and 1%
- Population Mitochondria Different-Phenotype (%) [2]: 19% and 9%
- Population Mitotic Cells (%) [2]: 87% and 81% and 50%
- Population Normal (%) [2]: 98% and 95% and 96%
- Population Pyknosed Nuclei (%) [2]: 2% and 1% and 0%
- Total Cell Count [2]: 1821 and 1627 and 1427
- Population Apoptotic (%) [3]: 16%
- Population Fragmented Nuclei (%) [3]: 15%
- Population Healthy Nuclei (%) [3]: 57%
- Population Hoechst High Intensity Objects (%) [3]: 13%
- Population Membrane Permeable-Phenotype (%) [3]: 3%
- Population Mitochondria Different-Phenotype (%) [3]: 2%
- Population Mitotic Cells (%) [3]: 83%
- Population Normal (%) [3]: 86%
- Population Pyknosed Nuclei (%) [3]: 26%
- Population Tubulin-Different-Phenotype (%) [3]: 2%
- Total Cell Count [3]: 665
- Population Apoptotic (%) [4]: 20%
- Population Fragmented Nuclei (%) [4]: 3%
- Population Healthy Nuclei (%) [4]: 93%
- Population Hoechst High Intensity Objects (%) [4]: 2%
- Population Membrane Permeable-Phenotype (%) [4]: 2%
- Population Mitochondria Different-Phenotype (%) [4]: 14%
- Population Mitotic Cells (%) [4]: 80%
- Population Normal (%) [4]: 97%
- Population Pyknosed Nuclei (%) [4]: 3%
- Population Tubulin-Different-Phenotype (%) [4]: 9%
- Total Cell Count [4]: 1781
- Population Apoptotic (%) [5]: 26% and 33% and 22%
- Population Healthy Nuclei (%) [5]: 68% and 76% and 85%
- Population Membrane Permeable-Phenotype (%) [5]: 7% and 5% and 4%
- Population Mitochondria Different-Phenotype (%) [5]: 3% and 4% and 5%
- Population Mitotic Cells (%) [5]: 73% and 66% and 77%
- Population Normal (%) [5]: 69% and 81% and 96%
- Population Pyknosed Nuclei (%) [5]: 5% and 2% and 10%
- Population Tubulin-Different-Phenotype (%) [5]: 5% and 6%
- Total Cell Count [5]: 653 and 837 and 854
- Population Fragmented Nuclei (%) [6]: 18% and 8%
- Population Healthy Nuclei (%) [6]: 81% and 78% and 90%
- Population Hoechst High Intensity Objects (%) [6]: 5%
- Population Membrane Permeable-Phenotype (%) [6]: 2% and 1%
- Population Mitochondria Different-Phenotype (%) [6]: 6% and 8% and 7%
- Population Mitotic Cells (%) [6]: 100% and 62%
- Population Normal (%) [6]: 94%
- Population Pyknosed Nuclei (%) [6]: 0%
- Population Tubulin-Different-Phenotype (%) [6]: 8% and 13%
- Total Cell Count [6]: 1448 and 1582 and 1694
- Population Apoptotic (%) [7]: 23%
- Population Fragmented Nuclei (%) [7]: 11%
- Population Healthy Nuclei (%) [7]: 73%
- Population Hoechst High Intensity Objects (%) [7]: 8%
- Population Membrane Permeable-Phenotype (%) [7]: 4%
- Population Mitochondria Different-Phenotype (%) [7]: 2%
- Population Mitotic Cells (%) [7]: 76%
- Population Normal (%) [7]: 92%
- Population Pyknosed Nuclei (%) [7]: 15%
- Population Tubulin-Different-Phenotype (%) [7]: 3%
- Total Cell Count [7]: 575
- Population Apoptotic (%) [8]: 44%
- Population Fragmented Nuclei (%) [8]: 8%
- Population Healthy Nuclei (%) [8]: 90%
- Population Hoechst High Intensity Objects (%) [8]: 4%
- Population Membrane Permeable-Phenotype (%) [8]: 0%
- Population Mitochondria Different-Phenotype (%) [8]: 4%
- Population Mitotic Cells (%) [8]: 55%
- Population Normal (%) [8]: 95%
- Population Pyknosed Nuclei (%) [8]: 0%
- Population Tubulin-Different-Phenotype (%) [8]: 5%
- Total Cell Count [8]: 1706
